# Published values collected from several papers.
# Lines come from different studies, so protocols differ.
# CHRM2: Muscarinic acetylcholine receptor M2 (CHRM2, Homo sapiens, UniProt P08172)
# PTGES: Prostaglandin E synthase (PTGES, Homo sapiens, UniProt O14684)
SMILES,target,observed,action,technique,endpoint,value
CCCCCCCCCCCCNCCCc1ccc([N+](=O)[O-])cc1,CHRM2,ligand displacement,,radioligand,Ki,5.6 µM
CCCCCc1cc(O)c2c(c1)OC(C)(C)[C@@H]1CCC(C)=C[C@@H]21,PTGES,enzyme activity,inhibitor,,IC50,> 10 µM
CCCCCCCNCCCc1ccc([N+](=O)[O-])cc1,CHRM2,ligand displacement,,radioligand,Ki,3.2 µM
CC(C)C[C@H](NC(=O)CNC(=O)[C@H](C)NC(=O)c1ccc(S[C@@H]2O[C@H](CO)[C@H](O)[C@H](O)[C@H]2O)cc1)C(=O)N[C@@H](C)C(=O)N[C@H]1CCN(c2cc3c(cc2F)c(=O)c(C(=O)O)cn3C2CC2)C1,"PA-I galactophilic lectin (lecA, Pseudomonas aeruginosa, UniProt Q05097)",ligand displacement,,FP,Ki,12 µM
CCCCCc1cc(O)c2c(c1)OC(C)(C)c1ccc(C)cc1-2,PTGES,enzyme activity,inhibitor,,IC50,> 10 µM
CC(C)(C)[C@H](NC(=O)C(F)(F)F)C(=O)N1C[C@H]2[C@@H]([C@H]1C(=O)N[C@H](C#N)C[C@@H]1CCNC1=O)C2(C)C,"Organic anion transporter 3 (SLC22A8, Homo sapiens, UniProt Q8TCC7)",transporter uptake,inhibitor,,Ki,521 µM
CC(C)[N+](C)(CCC(C(N)=O)(c1ccccc1)c1ccccc1)C(C)C,CHRM2,ligand displacement,,radioligand,IC50,0.007 µM
CC(C)C[C@H](NC(=O)[C@H](Cc1ccccc1)NC(=O)[C@H](Cc1ccc(O)cc1)NC(=O)CNC(=O)[C@H](CCCCN)NC(=O)[C@H](CO)NC(=O)[C@H](CCC(N)=O)NC(=O)CNC(=O)[C@@H](NC(=O)[C@H](CO)NC(=O)[C@@H]1CCCN1C(=O)[C@H](CO)NC(=O)[C@H](CCC(N)=O)NC(=O)[C@H](Cc1ccc(O)cc1)NC(=O)[C@H](CCC(=O)O)NC(=O)[C@H](C)NC(=O)[C@H](CCCCN)NC(=O)[C@@H](N)Cc1ccccc1)C(C)C)C(=O)N[C@@H](Cc1ccccc1)C(=O)N[C@@H](CCCNC(=N)N)C(=O)N1CCC[C@H]1C(=O)N[C@@H](CCCNC(=N)N)C(=O)N[C@@H](CC(N)=O)C(N)=O,"Neuromedin-U receptor 1 (Mus musculus, UniProt O55040)",β-arrestin recruitment,agonist,,EC50,0.000501 µM
